Reference: ChEMBL document CHEMBL3044661, “Antifungal clerodane diterpenes from Macaranga monandra (L) Muell. et Arg. (Euphorbiaceae)” (J Agric Food Chem, 2003)
The source made the active and inactive calls. The rule behind the calls is not given here.

Key:
Colletotrichum fragariae [1] = experiment: Growth inhibition of Colletotrichum fragariae at < / = 30 uM after 72 hr by microtiter assay; format: functional, organism-based
Procedure, shortened: (§1)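 96-well broth microassay. Conidia came from 7–10-day PDA cultures, were filtered through miracloth and set photometrically (625 nm %T curve) to 1.0×10^6 conidia/mL. Final doses were 0.3, 3.0 and 30.0 µM, in duplicate. Plates ran at 24 ± 1 °C with a 12-h photoperiod. A620 was read at 48 and 72 h. Percent inhibition (n = 4) was taken relative to untreated growth controls (n = 32). Split-plot design, replicated twice in time.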

Fusarium oxysporum = experiment: Growth inhibition of Fusarium oxysporum at < / = 30 uM after 48 to 72 hr by microtiter assay; format: functional, organism-based; procedure, shortened: as §1
Botrytis cinerea = experiment: Growth inhibition of Botryotinia fuckeliana at 30 uM after 48 hr by microtiter assay; format: functional; conditions: read-out: GI; procedure, shortened: as §1
[2] = test system: Colletotrichum gloeosporioides; experiment: Growth inhibition of Colletotrichum gloeosporioides at < / = 30 uM after 48 to 72 hr by microtiter assay; format: functional, organism-based; procedure, shortened: as §1
Phomopsis obscurans [3] = experiment: Growth stimulation of Phomopsis obscurans at low concentration by microtiter assay; format: organism-based; conditions: paraphomopsis obscurans, in vivo
Procedure, shortened: (§2)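 96-well broth microassay against Phomopsis viticola or P. obscurans. Conidial inoculum was filtered and photometrically set to 1.0×10^6 conidia/mL. Final doses were 0.3, 3.0 and 30.0 µM, in duplicate. Incubation was at 24 ± 1 °C with a 12-h photoperiod, and A620 was recorded at 120 h. Mean percent inhibition (n = 4) was taken against untreated positive controls (n = 32). Split-plot design, replicated twice in time.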

Colletotrichum fragariae [4] = experiment: Antifungal activity against Colletotrichum fragariae assessed as zone of inhibition at 50 ug/ml after 4 days by TLC bioautographic analysis; format: functional; conditions: 96 h, read-out: IZ
Procedure, shortened: (§3)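 TLC bioautography on silica gel GF plates with fluorescent indicator. Compounds were spotted in a dose series at final 3.12–100 µg/mL. Plates were sprayed three times with conidia at final 3.0×10^5 conidia/mL in potato-dextrose broth with 0.1% Tween-80, then held in a moisture chamber at 24 ± 1 °C with a 12-h photoperiod. Inhibition zones (mm) were read at 4 d and reported as mean ± SD.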

[5] = test system: Colletotrichum gloeosporioides; experiment: Growth stimulation of Colletotrichum gloeosporioides at low concentration by microtiter assay; format: organism-based; conditions: in vivo; procedure, shortened: as §1
Colletotrichum acutatum [6] = experiment: Growth stimulation of Colletotrichum acutatum at low concentration by microtiter assay; format: organism-based; conditions: in vivo; procedure, shortened: as §1
Diaporthe ampelina = experiment: Growth inhibition of Diaporthe ampelina at 30 uM after 120 hr by microtiter assay; format: functional; conditions: read-out: GI; procedure, shortened: as §2
Colletotrichum fragariae [7] = experiment: Antifungal activity against Colletotrichum fragariae assessed as zone of inhibition at 25 ug/ml after 4 days by TLC bioautographic analysis; format: functional; conditions: 96 h, read-out: IZ; procedure, shortened: as §3
Colletotrichum acutatum [8] = experiment: Growth inhibition of Colletotrichum acutatum at < / = 30 uM after 48 to 72 hr by microtiter assay; format: functional, organism-based; procedure, shortened: as §1
Phomopsis obscurans [9] = experiment: Growth inhibition of Phomopsis obscurans at 30 uM after 120 hr by microtiter assay; format: functional; conditions: Paraphomopsis obscurans, read-out: GI; procedure, shortened: as §2
[10] = test system: Colletotrichum gloeosporioides; experiment: Antifungal activity against Colletotrichum gloeosporioides assessed as zone of inhibition at 100 ug/ml after 4 days by TLC bioautographic analysis; format: functional; conditions: 96 h, read-out: IZ; procedure, shortened: as §3
Colletotrichum fragariae [11] = experiment: Antifungal activity against Colletotrichum fragariae assessed as zone of inhibition at 100 ug/ml after 4 days by TLC bioautographic analysis; format: functional; conditions: 96 h, read-out: IZ; procedure, shortened: as §3

| SMILES | growth inhibition (GI) (Colletotrichum fragariae [1]) | growth inhibition (GI) (Fusarium oxysporum) | inhibition of growth at 30 µM (Botrytis cinerea) [%] | growth inhibition (GI) [2] | Activity (Phomopsis obscurans [3]) | zone of inhibition at 50 µg/mL (Colletotrichum fragariae [4]) [mm] | Activity [5] | Activity (Colletotrichum acutatum [6]) | inhibition of growth at 30 µM (Diaporthe ampelina) [%] | zone of inhibition at 25 µg/mL (Colletotrichum fragariae [7]) [mm] | growth inhibition (GI) (Colletotrichum acutatum [8]) | inhibition of growth at 30 µM (Phomopsis obscurans [9]) [%] | zone of inhibition at 100 µg/mL [10] [mm] | zone of inhibition at 100 µg/mL (Colletotrichum fragariae [11]) [mm] |
| --- | --- | --- | --- | --- | --- | --- | --- | --- | --- | --- | --- | --- | --- | --- |
| CC1=CC(=O)C[C@@H]2[C@@](C)(CC/C(C)=C/C(=O)O)[C@H](C)CC[C@@]12C [2-OXO-KOLAVENIC ACID] | inactive | inactive | 23 | inactive | Dose-dependent effect and tde | 8 | Dose-dependent effect and tde | Dose-dependent effect and tde | 46 | 6 | inactive | 8 | 0 | 8 |
| CC1=CCC[C@@H]2[C@@](C)(CC/C(C)=C/C(=O)O)[C@H](C)CC[C@@]12C [KOLAVENIC ACID] | inactive | inactive | 23 | inactive | Dose-dependent effect and tde | 8.5 | Dose-dependent effect and tde | Dose-dependent effect and tde | 50 | 5 | inactive | 26 | 9.5 | 9 |
